In ChEMBL document CHEMBL5226344, “A Chemical Strategy for Intracellular Arming of an Endogenous Broad-Spectrum Antiviral Nucleotide” (J Med Chem, 2021):
Activity calls are given as the source filed them. The calls are words filed in the database; no cut-off is given here.

Legend:
[1] = (§1) Competitive inhibition of Zika virus RNA-dependent RNA polymerase assessed as chain termination by measuring inhibition of full length RNA production in presence of 10 uM CTP by primer extension assay based PAGE analysis
Procedure, shortened: (§2)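 Purified ZIKV NS5 RdRp (1 μM), E. coli-expressed ubiquitin fusion with C-terminal His tag. Assembled 30 min at 30 °C with pGGC RNA primer, 20-nt RNA template, ATP, GTP and [α-32P]-ATP in HEPES pH 7.5 buffer with Mg2+. Started with UTP, 10 μM CTP and ddhCTP 0–5000 μM, 5 min, EDTA quench. Full-length RNA scored by denaturing 23% PAGE. IC50 from curve fits, 3 independent repeats.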

Zika virus [2] = assay: as §1; procedure, shortened: as §2
West Nile virus [3] = assay: (§3) Antiviral activity against West Nile virus infected in African green monkey Vero cells assessed as reduction in virus-induced cytopathic effect at 0.1 to 1 mM cells were pretreated with compound for 24 hrs followed by drug removal and subsequent viral infection for 1 hr and later incubated with compound and measured at 3 days post-infection; type: functional, organism-based; details: dose 0.1-1 mM, time 3.0 day
West Nile virus [4] = assay: as §3, with “human Huh-7” for “African green monkey Vero”; type: functional, organism-based; details: dose 0.1-1 mM, time 3.0 day
Procedure, shortened: (§4)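 Cells grown in DMEM with 2% FBS, pretreated 24 h before confluency with media containing 0, 0.1 or 1 mM compound (diluted from DMSO stocks). Media removed, WNV (2003 crow isolate) added at MOI 0.1 for 1 h, then washed 3x with HBSS. Drug-containing overlay applied, 37°C, 5% CO2, 3 days. Media harvested, titre by plaque titration, triplicate. One-way ANOVA with Dunnett's test.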

West Nile virus [5] = assay: as §3, with “human Huh7.5” for “African green monkey Vero”; type: functional, organism-based; details: dose 0.1-1 mM, time 3.0 day; procedure, shortened: as §4
Vero = assay: Cytotoxicity against African green monkey Vero cells assessed as reduction in cell viability at 0.1 to 1 mM incubated for 2 days by Alamar Blue assay; type: toxicity, cell-based; details: chlorocebus sabaeus, 48 h, 1000 µM, dose 0.1-1 mM, time 2 day
Procedure, shortened: (§5)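 HUH7 (2,000 cells/well) or Vero (1,500 cells/well) seeded in 10% FBS medium, 24 h; serially diluted compound added (final DMSO 0.5%); incubated 2 or 5 days; Alamar blue added 2 h before read; fluorescence minus no-cell background, normalized to DMSO control; technical triplicates, at least three biological replicates.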

Huh-7 = assay: Cytotoxicity against human Huh-7 cells assessed as reduction in cell viability at 0.1 to 1 mM incubated for 2 days by Alamar Blue assay; type: toxicity, cell-based; details: huh-7, 48 h, 1000 µM, dose 0.1-1 mM, time 2 day; procedure, shortened: as §5
[6] = Drug metabolism in human Huh-7 cells expressing HINT1 assessed as ddhCTP level at 100 uM incubated for 24 hrs measured per 5 million cells by mass spectrometry (Rvb <0.01 nmol); details: huh-7, 24 h
Zika virus [7] = assay: (§6) Antiviral activity against Zika virus PRABC59 infected in human Huh-7 cells assessed as log reduction in plaque forming units at 0.1 mM cells were pretreated with compound for 24 hrs followed by drug removal and subsequent viral infection for 1 hr and later incubated with compound and measured at 4 days post-infection; type: functional; details: time 5 day
Procedure, shortened: (§7)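 Cells in 24-well plates (2% FBS medium) pretreated 24 h with compound in medium (0, 0.1, 1 mM), medium removed, infected at MOI 0.1 for 1 h, washed three times, overlaid with drug-containing medium; 37°C, 5% CO2 for 3 days (WNV, 2003 crow isolate) or 4 days (ZIKV PRABC59); supernatant titered by plaque assay; triplicates; one-way ANOVA with Dunnett's test.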

[8] = Metabolic stability of the compound in human plasma assessed as parent compound remaining at 2 uM measured upto 2 hrs by LC-MS analysis; type: ADME, cell-free
Procedure, shortened: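 Pooled human plasma (3 male, 3 female), pH 7.4, spiked to 2 μM final; 37°C; sampled at 0, 10, 30, 60, 120 min; quenched with MeCN:MeOH containing tolbutamide and labetalol; LC-MS peak-area ratio versus internal standards, percent remaining relative to t0; propantheline as positive control.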

Zika virus [9] = assay: as §6, with “Huh7.5” for “Huh-7”; type: functional; parameters: dose or concentration left out as unconfirmed; details: time 5 day
West Nile virus [10] = assay: as §6, with “against West Nile” for “against Zika”, “virus” for “virus PRABC59”, “at 1” for “at 0.1”, “at 3” for “at 4”; type: functional; details: time 4 day; procedure, shortened: as §7
[11] = Drug metabolism in human Huh-7 cells transfected with HINT1 assessed as intracellular concentration of ddhCTP at 100 uM incubated for 24 hrs by mass spectrometry; type: ADME, cell-based; details: huh-7, 24 h
[12] = Cytotoxicity against human Huh-7 cells assessed as cell viability at 1 mM incubated for 5 days by Alamar Blue assay; type: toxicity, cell-based; details: time 5 day, read-out: Activity; procedure, shortened: as §5
West Nile virus [13] = assay: as §6, with “against West Nile” for “against Zika”, “virus” for “virus PRABC59”, “human Huh7.5” for “human Huh-7”, “at 1” for “at 0.1”, “at 3” for “at 4”; type: functional; details: time 4 day; procedure, shortened: as §7
[14] = Stability of the compound in simulated gastric fluid assessed as parent compound remaining at 200 uM measured after 6 hrs by LC-MS/MS analysis; type: physicochemical; details: read-out: Stability
[15] = Apparent permeability across apical to basolateral side in human Caco-2 cells at 2 to 10 uM incubated for 2 hrs […]; type: ADME, cell-based; details: dose 2-10 µM
Procedure, shortened: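 Caco-2 monolayers grown 21-28 days; compound at 2 or 10 μM in HBSS/10 mM HEPES pH 7.4 (DMSO <1%); 2 h at 37°C, 5% CO2; donor and receiver quantified by LC-MS against internal standard; monolayer integrity by Lucifer Yellow; Papp from receiver accumulation rate, volume, area 0.0804 cm2 and initial donor concentration.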

[16] = Cytotoxicity against African green monkey Vero cells assessed as cell viability at 1 mM incubated for 5 days by Alamar Blue assay; type: toxicity, cell-based; details: chlorocebus sabaeus, time 5 day, read-out: Activity; procedure, shortened: as §5
Zika virus [17] = assay: Antiviral activity against Zika virus PRABC59 infected in African green monkey Vero cells assessed as reduction in virus-induced cytopathic effect at 0.1 to 1 mM cells were pretreated with compound for 24 hrs followed by drug removal and subsequent viral infection for 1 hr and later incubated with compound and measured at 4 days post-infection; type: functional, organism-based; details: dose 0.1-1 mM, time 5.0 day

SMILES | IC50 [1] [µM] | inhibition (Zika virus [2]) | Activity (West Nile virus [3]) | Activity (West Nile virus [4]) | Activity (West Nile virus [5]) | Activity (Vero) | Activity (Huh-7) | Drug metabolism [6] [nmol] | Activity (Zika virus [7]) [log10PFU/ml] | Stability [8] [%] | Activity (Zika virus [9]) [log10PFU/ml] | Activity (West Nile virus [10]) [log10PFU/ml] | Drug metabolism [11] [mM] | viability at 120 h, 1000 µM [12] [%] | Activity (West Nile virus [13]) [log10PFU/ml] | remaining at 6 h, 200 µM [14] [%] | Papp A→B at 2 h, up to 10 µM [15] [×10⁻⁶ cm/s] | viability at 120 h, 1000 µM [16] [%] | Activity (Zika virus [17])
Nc1ccn([C@@H]2OC(COP(=O)(O)OP(=O)(O)OP(=O)(O)O)=C[C@H]2O)c(=O)n1 | 320 | Dose-Dependent Effect |  |  |  |  |  |  |  |  |  |  |  |  |  |  |  |  | 
Nc1ccn([C@@H]2OC(CO)=C[C@H]2O)c(=O)n1 |  |  | inactive | inactive | inactive | Non-Toxic | Non-Toxic | 0.13 |  |  |  |  |  |  |  |  |  |  | 
CC(C)OC(=O)[C@H](C)N[P@@](=O)(OCC1=C[C@@H](O)[C@H](n2ccc(N)nc2=O)O1)Oc1ccccc1 |  |  | inactive |  |  | Non-Toxic | Non-Toxic | 3.8 | >1 | > 87 | >1 | >4 | > 1 | > 60 | >4 | 76 | 0.03 | > 60 | inactive
